Most compounds without a hit are left out; they make up all but 2.3% or so of the library.
TRPC4 inh – blocks the mouse TRPC4 cation channel | 300,000 compounds, 0.39% hits | Q9QUQ5 | B-score at 10 µM | HEK293 TRPC4beta/mu-opioid, DAMGO-evoked Fluo4 calcium flux; active compounds read low;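 active means B-score over 3 SD under the library average, no early fluorescence shift, positive overall ratio signal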
Target sequence (Q9QUQ5 whole entry, looked up): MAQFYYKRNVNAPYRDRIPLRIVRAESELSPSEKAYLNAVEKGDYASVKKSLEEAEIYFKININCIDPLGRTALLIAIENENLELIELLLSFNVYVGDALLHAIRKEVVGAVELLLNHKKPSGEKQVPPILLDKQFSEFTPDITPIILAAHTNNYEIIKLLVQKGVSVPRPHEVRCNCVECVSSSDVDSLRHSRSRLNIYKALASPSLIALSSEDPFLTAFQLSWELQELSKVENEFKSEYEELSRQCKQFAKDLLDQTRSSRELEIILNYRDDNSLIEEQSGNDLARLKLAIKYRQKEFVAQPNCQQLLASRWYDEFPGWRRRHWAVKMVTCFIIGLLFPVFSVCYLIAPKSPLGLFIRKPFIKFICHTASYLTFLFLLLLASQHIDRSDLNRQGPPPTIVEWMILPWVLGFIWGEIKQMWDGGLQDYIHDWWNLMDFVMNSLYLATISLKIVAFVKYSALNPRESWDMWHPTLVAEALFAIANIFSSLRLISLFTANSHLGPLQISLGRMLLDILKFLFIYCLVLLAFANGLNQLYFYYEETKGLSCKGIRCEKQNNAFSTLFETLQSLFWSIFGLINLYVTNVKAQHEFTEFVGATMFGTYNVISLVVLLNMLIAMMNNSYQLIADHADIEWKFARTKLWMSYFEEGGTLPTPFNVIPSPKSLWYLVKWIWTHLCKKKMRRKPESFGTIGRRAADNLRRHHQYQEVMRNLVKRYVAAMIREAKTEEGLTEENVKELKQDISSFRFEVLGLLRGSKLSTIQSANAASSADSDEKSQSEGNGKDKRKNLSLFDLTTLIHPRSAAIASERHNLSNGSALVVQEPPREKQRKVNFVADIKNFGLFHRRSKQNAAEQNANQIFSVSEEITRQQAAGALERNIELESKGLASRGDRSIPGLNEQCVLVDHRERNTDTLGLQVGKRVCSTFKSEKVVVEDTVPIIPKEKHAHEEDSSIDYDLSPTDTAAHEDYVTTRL
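Material: HEK293 cells with stable TRPC4beta plus mu-opioid receptor expression; probe or stimulus: DAMGO in two steps, submaximal then maximal; technique: Fluo4 calcium fluorescence by kinetic imaging, 5 s 1 Hz baseline; measure: integrated fluorescence ratio relative to baseline, converted to per-well B score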
TRPC4 agonist – TRPC4 (mouse) channel activation | Q9QUQ5 | HEK293 TRPC4beta/mu-opioid, Fluo4 calcium fluorescence; active compounds read high | B-score at 10 µM | 310,000 compounds, 0.49% hits;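 active means B-score above 5 SD of library B-scores, and initial fluorescence ratio not above library mean plus 5 SD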;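 further: positive B-score marks a calcium rise read as TRPC4 activation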
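System – HEK293 cells stably co-expressing mouse TRPC4beta and mu-opioid receptor · Signal – Fluo4 calcium-sensitive dye fluorescence, kinetic, 1 Hz baseline · Benchmarks – buffer (low) and maximal DAMGO (high) · Read-out – B score of integrated fluorescence ratio per well · Incubation – dye loading 45 min room temperature, 110 s kinetic read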
TRPC6 act – activators of mouse TRPC6 channel; Q61143; HEK293-TRPC6 membrane potential dye fluorescence; active compounds read high; B-score at 10 µM; 310,000 compounds, 0.13% hits; AID 2550;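 active means B-score of the integrated fluorescence ratio above library mean plus 3 SD, and starting fluorescence ratio within library mean plus 5 SD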;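 further: higher score means more depolarization so channel activation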
TRPC4 PAM – allosteric potentiators of mouse TRPC4 channel; HEK293 TRPC4beta/mu-opioid, DAMGO EC20, Fluo-4 Ca2+ flux; active compounds read high; Q9QUQ5; AID 2227; 310,000 compounds, 0.42% hits; B-score at 10 µM;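 active means B-score of calcium response area above 5 SD of library B-scores, with initial fluorescence ratio within 5 SD of library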
TRPC6 inhibitor – blocks the mouse TRPC6 cation channel. Q61143. B-score at 10 µM. 310,000 compounds, 1.1% hits. AID 2553. HEK293-TRPC6, membrane potential dye, ACh-evoked depolarization; active compounds read low;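 active means B-score under library mean minus 3 SD, initial fluorescence not abnormally high, positive integrated signal ratio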;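 further: B-score derived from integrated fluorescence ratio over the kinetic read; more negative B-score means stronger inhibition of depolarization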
TRPC4 sel inh 2 – second check of whether TRPC6 inhibitors also affect mouse TRPC4; 920 compounds, 42% hits; HEK293 TRPC4/MOR, membrane potential dye fluorescence; channel activated by saturating DAMGO dose; inhibition, % at 10 µM; shares compounds with TRPC6 inhibitor;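 active means compounds whose fluorescence signal differed from control wells by over 3 SD, either direction, in both duplicate plates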
TRPC4 spec – selectivity of TRPC6 inhibitors: effect on mouse TRPC4 | activity change, negative = inhibition, % at 10 µM | 920 compounds, 61% hits | HEK293 TRPC4/mu-opioid, membrane potential fluorescence | shares compounds with TRPC6 inhibitor;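 active means rise or fall in signal beyond 3 SD of buffer-only wells in both replicate plates, either sign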;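 further: integrated kinetic ratio of fluorescence range over baseline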
HEK293 MPD ctr 2-1 – second counter-screen for TRPC6 inhibitors: parental HEK293 cells. 920 compounds, 31% hits. signal change vs control, % at 10 µM. parental HEK293 membrane potential dye fluorescence; maximal acetylcholine challenge after compound addition. shares compounds with TRPC6 inhibitor;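 active means membrane potential signal moving either way by over 3 SD of the maximum-effect control, in both duplicate plates, meaning non-specific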
HEK293 MPD ctr-1 – counter-screen for TRPC6 inhibitors: effect in parental HEK293 cells. parental HEK293 membrane potential dye fluorescence. membrane potential signal change, % at 10 µM. 920 compounds, 60% hits. shares compounds with TRPC6 inhibitor;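 active means membrane potential signal shifting up or down by more than 3 SD of buffer-only wells, on both duplicate plates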
HEK293 MPD ctr-2 – counter-screen for TRPC6 modulators: effect in parental HEK293 cells. shares compounds with TRPC6 inhibitor. membrane potential dye fluorescence. membrane potential signal change, % at 10 µM. 2,400 compounds, 51% hits. AID 488924;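 active means membrane potential signal moves up or down beyond 5 SD from buffer-only wells, on both duplicate plates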
HEK293 MPD ctr 2-2 – parental HEK293 nonspecific activity of TRPC6 modulators, second screen. shares compounds with TRPC6 inhibitor. membrane potential dye fluorescence; after compound, maximal acetylcholine stimulation. inhibition, % at 10 µM. 2,400 compounds, 14% hits;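 active means membrane potential signal drops by more than 5 SD from the mean control signal, in both duplicate plates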
TRPC4/MOR mod – mouse TRPC4 off-target activity of TRPC6 modulators; HEK293 TRPC4/mu-opioid, membrane potential fluorescence; 2,400 compounds, 69% hits; percent change from control (negative = decrease, positive = increase), % at 10 µM; AID 488927; shares compounds with TRPC6 inhibitor;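 active means membrane potential signal moved up or down beyond 5 SD of buffer control wells, in both duplicate plates, actives on both sides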
TRPC4/MOR inh 2 – second selectivity test of TRPC6 modulators against mouse TRPC4 | inhibition, % at 10 µM | shares compounds with TRPC6 inhibitor | 2,400 compounds, 55% hits | HEK293 TRPC4/mu-opioid, membrane potential dye fluorescence; stimulated with maximal-effect DAMGO | AID 488928;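 active means drop in membrane potential signal beyond 5 SD of the control wells in both duplicate plates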;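 further: TRPC4 counter screen for TRPC6 hits run under conditions tuned for TRPC6 not TRPC4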
TRPC6 inh conf – mouse TRPC6 inhibitor confirmation; shares compounds with TRPC6 inhibitor; HEK293-TRPC6, membrane potential dye, ACh-evoked depolarization; inhibition, % at 10 µM; 3,300 compounds, 43% hits; AID 488960;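 active means fluorescence ratio falls more than 5 SD below the full-stimulation control mean, in both duplicate runs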;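 further: integrated fluorescence ratio of peak minus minimum over baseline after agonist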
TRPC6 act confirm – confirmation of mouse TRPC6 activators | shares compounds with TRPC6 inhibitor | 2,800 compounds, 11% hits | HEK293-TRPC6 membrane potential dye fluorescence, FDSS | AID 488961 | activation, % at 10 µM;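 active means ratio signal rise beyond 5 SD above unstimulated control wells' mean, seen in both duplicate runs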
Large screens that a line does not name were inactive (follow-up assays come after a bar, where shown); ! = not active in a repeat.

CCOc1ccc(S(=O)(=O)n2nc(C)cc2C)cc1	none
Cc1ccc(Cl)c(N/C=C/C(=O)c2ccccc2)c1	none
Cc1c(CCOC(=O)c2ccccc2)sc[n+]1Cc1ccccc1	TRPC6 inhibitor -9.5 | TRPC4 sel inh 2 inactive | TRPC4 spec inactive | HEK293 MPD ctr 2-1 42% | HEK293 MPD ctr-1 inactive | TRPC6 inh conf 61% | TRPC6 act confirm inactive
COC(=O)c1ccc(Nc2cc(C)nc3ccc(C)cc23)cc1	TRPC6 inhibitor -7.2 | TRPC4 sel inh 2 inactive | TRPC4 spec -22% | HEK293 MPD ctr 2-1 inactive | HEK293 MPD ctr-1 -299% | TRPC6 inh conf inactive | TRPC6 act confirm inactive
CCOc1ccc(NC(=O)CC(Cc2cc(C)cc(C)c2)C(=O)O)cc1 (stereo not drawn)	TRPC6 inhibitor -5.6 | HEK293 MPD ctr-2 inactive | HEK293 MPD ctr 2-2 inactive | TRPC4/MOR mod inactive | TRPC4/MOR inh 2 inactive | TRPC6 inh conf inactive | TRPC6 act confirm inactive
O=C(CN1C(=O)CC(c2ccco2)Sc2ccccc21)NC1CCCCC1 (stereo not drawn)	none
CCOC(=O)C1(CCc2ccccc2)CCN(Cc2ccccn2)CC1	TRPC4 inh -8
COc1ccc(C(=O)N/C(=C\c2ccccc2)C(=O)NCc2cccnc2)cc1	none
CSCC[C@H](NC(=O)[C@@H]1Cc2ccccc2CN1)C(=O)Nc1ccc2c(c1)OCCO2	none
CC1CCN(CCCCOc2ccc(C(C)(C)C)cc2)CC1	none
CCOC(=O)c1cc2[nH]c3ccccc3c2[n+](-c2ccc([N+](=O)[O-])cc2)c1N	none
Cc1cc(N2CCN(C(=O)Nc3ccccc3C#N)CC2)c2ccccc2n1	TRPC6 inhibitor -6.66 | HEK293 MPD ctr-2 -229.5% | HEK293 MPD ctr 2-2 inactive | TRPC4/MOR mod -39.5% | TRPC4/MOR inh 2 44.5% | TRPC6 inh conf 42.0% | TRPC6 act confirm inactive
CN(Cc1cccc(C(F)(F)F)c1)Cc1nc(-c2cnccn2)no1	none
Cc1c(CCOC(=O)C2C3CC4CC(C3)CC2C4)sc[n+]1CC(=O)c1ccc(Br)cc1 (stereo not drawn)	none
CCc1ccccc1NS(=O)(=O)c1ccc2c(c1)NC(=O)CC(=O)N2	TRPC6 inhibitor -9.4 | TRPC4 sel inh 2 inactive | TRPC4 spec inactive | HEK293 MPD ctr 2-1 inactive | HEK293 MPD ctr-1 inactive | TRPC6 inh conf inactive | TRPC6 act confirm inactive
O=C(Nc1nncs1)C12CC3CC(CC(Cl)(C3)C1)C2	none
O=C(NNC(=O)C1C2C=CC(C2)C1C(=O)O)c1ccccc1O (stereo not drawn)	none
Cc1cc2c(cc1S(=O)(=O)CCC(=O)NC1CCC(C)CC1)OCC(=O)N2 (stereo not drawn)	none
COC(=O)c1sccc1NC(=S)Nc1cc(C)ccc1OC	none
COc1ccc(CN2CCN(C3CCC3)CC2CCO)c(F)c1 (stereo not drawn)	none
COc1ccc(CCNC(=O)CCNS(=O)(=O)c2cccc(Cl)c2)cc1OC	none
CCOC(=O)c1c(NC(=O)C2C3C=CC(CC3)C2C(=O)O)sc(C)c1CC (stereo not drawn)	TRPC6 act 12 | HEK293 MPD ctr-2 110% | HEK293 MPD ctr 2-2 inactive | TRPC4/MOR mod 21% | TRPC4/MOR inh 2 inactive | TRPC6 inh conf inactive | TRPC6 act confirm 60%
CC(C)NC(=O)C12CC3CC(C1)CC(C(=O)NC(C)C)(C3)C2	none
OC(CCN1CCCCC1)(c1ccccc1)C1CCCCC1 (stereo not drawn)	TRPC6 inhibitor -5.2 | HEK293 MPD ctr-2 208% | HEK293 MPD ctr 2-2 80% | TRPC4/MOR mod 42% | TRPC4/MOR inh 2 inactive | TRPC6 inh conf 78%
COc1ccc(C2=CC(=O)C=CC2=O)cc1	TRPC4 agonist 91
CN(CC(=O)Nc1ccc(F)cc1)C(=O)COC(=O)C1=COCCO1	none
CCOC(=O)C1CCN(c2cc3c(cc2NC(=O)c2ccccc2Br)n(C)c(=O)n3C)CC1	none
COc1cc(/C=C/c2nc3ccc([N+](=O)[O-])cc3s2)ccc1OCC(=O)O	TRPC6 inhibitor -6.7 | HEK293 MPD ctr-2 -69% | HEK293 MPD ctr 2-2 inactive | TRPC4/MOR mod -20% | TRPC4/MOR inh 2 inactive | TRPC6 inh conf inactive | TRPC6 act confirm inactive
O=C(NCCCN1CCOCC1)c1cc2c([nH]c3ccccc32)c(-c2cccc(Br)c2)n1	TRPC6 inhibitor -8.77 | TRPC4 sel inh 2 inactive | TRPC4 spec inactive | HEK293 MPD ctr 2-1 inactive | HEK293 MPD ctr-1 inactive | TRPC6 inh conf 54.1% | TRPC6 act confirm inactive
CC(N)C12CC3CC(CC(C3)C1)C2 (stereo not drawn)	TRPC6 inhibitor -5.4! | HEK293 MPD ctr-2 inactive | HEK293 MPD ctr 2-2 inactive | TRPC4/MOR mod inactive | TRPC4/MOR inh 2 30% | TRPC6 inh conf inactive | TRPC6 act confirm inactive

Source: PubChem BioAssay (Johns Hopkins Ion Channel Center)
